According to BindingDB's records for doi:10.1016/j.bmc.2010.03.038 (Northwestern University, 2010):

Tests used:
[1] = biological target: Voltage-dependent L-type calcium channel subunit alpha-1C (Oryctolagus cuniculus, UniProt P15381); assay: Antagonist activity at rabbit Cav1.2 expressed in HEK293 cells assessed as inhibition of voltage pulse-induced calcium current by FLIPR calcium 4 assay
Procedure, shortened: (§1)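 HEK293 lines stably expressing Cavβ3 and Cavα2δ-1 plus Cav1.2 α1C (rabbit) or Cav1.3 α1D (rat) were selected with zeocin/hygromycin. Calcium signals were read by FLIPR with Calcium 4 dye. IC50 came from 11-point dose-response curves. Signal percentage error (SD/mean) was 6.4% for Cav1.2 and 4.1% for Cav1.3 cells.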

[2] = biological target: Voltage-dependent L-type calcium channel subunit alpha-1D (Rattus norvegicus, UniProt P27732); assay: Antagonist activity at rat Cav1.3 expressed in HEK293 cells assessed as inhibition of voltage pulse-induced calcium current by FLIPR calcium 4 assay; procedure, shortened: as §1
Voltage-dependent L-type calcium channel subunit alpha-1D, sequence (P27732 whole entry): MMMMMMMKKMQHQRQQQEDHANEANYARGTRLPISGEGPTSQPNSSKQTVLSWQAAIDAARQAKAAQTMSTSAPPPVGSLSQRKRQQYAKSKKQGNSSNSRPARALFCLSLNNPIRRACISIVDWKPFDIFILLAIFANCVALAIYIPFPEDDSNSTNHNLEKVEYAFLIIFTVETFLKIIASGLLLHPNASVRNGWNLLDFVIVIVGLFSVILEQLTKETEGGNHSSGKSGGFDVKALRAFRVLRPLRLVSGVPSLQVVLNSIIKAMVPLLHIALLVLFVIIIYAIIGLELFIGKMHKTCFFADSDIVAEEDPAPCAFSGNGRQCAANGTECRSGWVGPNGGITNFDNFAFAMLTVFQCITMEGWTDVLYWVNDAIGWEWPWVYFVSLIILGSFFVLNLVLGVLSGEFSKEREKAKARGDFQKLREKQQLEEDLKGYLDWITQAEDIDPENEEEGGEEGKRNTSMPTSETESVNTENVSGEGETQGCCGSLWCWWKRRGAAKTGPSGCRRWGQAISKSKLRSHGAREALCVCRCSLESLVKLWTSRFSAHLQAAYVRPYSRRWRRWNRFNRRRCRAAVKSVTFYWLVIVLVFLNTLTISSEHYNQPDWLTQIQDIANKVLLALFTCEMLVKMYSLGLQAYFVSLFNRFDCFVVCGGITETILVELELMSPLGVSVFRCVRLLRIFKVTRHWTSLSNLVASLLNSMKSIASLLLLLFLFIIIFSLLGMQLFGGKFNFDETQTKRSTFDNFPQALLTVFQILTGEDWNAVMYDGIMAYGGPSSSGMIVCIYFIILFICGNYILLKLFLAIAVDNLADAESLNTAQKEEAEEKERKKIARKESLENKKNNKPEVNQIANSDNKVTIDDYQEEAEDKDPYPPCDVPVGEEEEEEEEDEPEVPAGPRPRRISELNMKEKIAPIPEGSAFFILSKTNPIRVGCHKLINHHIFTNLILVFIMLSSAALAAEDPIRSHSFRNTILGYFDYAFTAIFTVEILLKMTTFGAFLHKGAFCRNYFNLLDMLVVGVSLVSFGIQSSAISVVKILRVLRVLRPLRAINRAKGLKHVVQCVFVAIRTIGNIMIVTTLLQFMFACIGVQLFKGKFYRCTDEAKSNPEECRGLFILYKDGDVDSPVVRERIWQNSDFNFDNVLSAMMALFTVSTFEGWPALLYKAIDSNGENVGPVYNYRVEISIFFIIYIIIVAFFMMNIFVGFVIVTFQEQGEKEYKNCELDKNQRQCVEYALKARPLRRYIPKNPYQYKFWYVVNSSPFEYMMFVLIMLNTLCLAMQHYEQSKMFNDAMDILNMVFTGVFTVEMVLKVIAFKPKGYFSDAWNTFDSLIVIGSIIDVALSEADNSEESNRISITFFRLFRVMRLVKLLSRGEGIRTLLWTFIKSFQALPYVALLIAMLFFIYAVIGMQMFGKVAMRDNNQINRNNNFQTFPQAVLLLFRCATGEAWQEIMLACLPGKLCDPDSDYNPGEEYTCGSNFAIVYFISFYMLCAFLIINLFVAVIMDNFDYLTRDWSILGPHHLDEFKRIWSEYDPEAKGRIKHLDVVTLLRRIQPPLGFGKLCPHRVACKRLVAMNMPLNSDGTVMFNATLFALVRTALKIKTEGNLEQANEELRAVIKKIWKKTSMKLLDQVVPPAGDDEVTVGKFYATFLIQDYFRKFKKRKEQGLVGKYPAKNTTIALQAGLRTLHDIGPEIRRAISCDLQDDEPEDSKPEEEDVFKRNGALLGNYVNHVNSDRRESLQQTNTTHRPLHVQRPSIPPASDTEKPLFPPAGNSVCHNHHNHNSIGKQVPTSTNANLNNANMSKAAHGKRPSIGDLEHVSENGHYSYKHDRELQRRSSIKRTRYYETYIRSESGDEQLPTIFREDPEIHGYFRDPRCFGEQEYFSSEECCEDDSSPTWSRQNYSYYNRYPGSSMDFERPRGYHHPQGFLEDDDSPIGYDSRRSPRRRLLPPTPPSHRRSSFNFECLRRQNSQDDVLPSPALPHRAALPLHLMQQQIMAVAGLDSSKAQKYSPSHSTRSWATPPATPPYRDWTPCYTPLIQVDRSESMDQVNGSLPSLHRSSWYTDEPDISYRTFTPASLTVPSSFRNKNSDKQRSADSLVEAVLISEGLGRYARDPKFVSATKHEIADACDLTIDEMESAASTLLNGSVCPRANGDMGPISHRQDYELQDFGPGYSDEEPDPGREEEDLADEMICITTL

Voltage-dependent L-type calcium channel subunit alpha-1C, sequence (P15381 whole entry): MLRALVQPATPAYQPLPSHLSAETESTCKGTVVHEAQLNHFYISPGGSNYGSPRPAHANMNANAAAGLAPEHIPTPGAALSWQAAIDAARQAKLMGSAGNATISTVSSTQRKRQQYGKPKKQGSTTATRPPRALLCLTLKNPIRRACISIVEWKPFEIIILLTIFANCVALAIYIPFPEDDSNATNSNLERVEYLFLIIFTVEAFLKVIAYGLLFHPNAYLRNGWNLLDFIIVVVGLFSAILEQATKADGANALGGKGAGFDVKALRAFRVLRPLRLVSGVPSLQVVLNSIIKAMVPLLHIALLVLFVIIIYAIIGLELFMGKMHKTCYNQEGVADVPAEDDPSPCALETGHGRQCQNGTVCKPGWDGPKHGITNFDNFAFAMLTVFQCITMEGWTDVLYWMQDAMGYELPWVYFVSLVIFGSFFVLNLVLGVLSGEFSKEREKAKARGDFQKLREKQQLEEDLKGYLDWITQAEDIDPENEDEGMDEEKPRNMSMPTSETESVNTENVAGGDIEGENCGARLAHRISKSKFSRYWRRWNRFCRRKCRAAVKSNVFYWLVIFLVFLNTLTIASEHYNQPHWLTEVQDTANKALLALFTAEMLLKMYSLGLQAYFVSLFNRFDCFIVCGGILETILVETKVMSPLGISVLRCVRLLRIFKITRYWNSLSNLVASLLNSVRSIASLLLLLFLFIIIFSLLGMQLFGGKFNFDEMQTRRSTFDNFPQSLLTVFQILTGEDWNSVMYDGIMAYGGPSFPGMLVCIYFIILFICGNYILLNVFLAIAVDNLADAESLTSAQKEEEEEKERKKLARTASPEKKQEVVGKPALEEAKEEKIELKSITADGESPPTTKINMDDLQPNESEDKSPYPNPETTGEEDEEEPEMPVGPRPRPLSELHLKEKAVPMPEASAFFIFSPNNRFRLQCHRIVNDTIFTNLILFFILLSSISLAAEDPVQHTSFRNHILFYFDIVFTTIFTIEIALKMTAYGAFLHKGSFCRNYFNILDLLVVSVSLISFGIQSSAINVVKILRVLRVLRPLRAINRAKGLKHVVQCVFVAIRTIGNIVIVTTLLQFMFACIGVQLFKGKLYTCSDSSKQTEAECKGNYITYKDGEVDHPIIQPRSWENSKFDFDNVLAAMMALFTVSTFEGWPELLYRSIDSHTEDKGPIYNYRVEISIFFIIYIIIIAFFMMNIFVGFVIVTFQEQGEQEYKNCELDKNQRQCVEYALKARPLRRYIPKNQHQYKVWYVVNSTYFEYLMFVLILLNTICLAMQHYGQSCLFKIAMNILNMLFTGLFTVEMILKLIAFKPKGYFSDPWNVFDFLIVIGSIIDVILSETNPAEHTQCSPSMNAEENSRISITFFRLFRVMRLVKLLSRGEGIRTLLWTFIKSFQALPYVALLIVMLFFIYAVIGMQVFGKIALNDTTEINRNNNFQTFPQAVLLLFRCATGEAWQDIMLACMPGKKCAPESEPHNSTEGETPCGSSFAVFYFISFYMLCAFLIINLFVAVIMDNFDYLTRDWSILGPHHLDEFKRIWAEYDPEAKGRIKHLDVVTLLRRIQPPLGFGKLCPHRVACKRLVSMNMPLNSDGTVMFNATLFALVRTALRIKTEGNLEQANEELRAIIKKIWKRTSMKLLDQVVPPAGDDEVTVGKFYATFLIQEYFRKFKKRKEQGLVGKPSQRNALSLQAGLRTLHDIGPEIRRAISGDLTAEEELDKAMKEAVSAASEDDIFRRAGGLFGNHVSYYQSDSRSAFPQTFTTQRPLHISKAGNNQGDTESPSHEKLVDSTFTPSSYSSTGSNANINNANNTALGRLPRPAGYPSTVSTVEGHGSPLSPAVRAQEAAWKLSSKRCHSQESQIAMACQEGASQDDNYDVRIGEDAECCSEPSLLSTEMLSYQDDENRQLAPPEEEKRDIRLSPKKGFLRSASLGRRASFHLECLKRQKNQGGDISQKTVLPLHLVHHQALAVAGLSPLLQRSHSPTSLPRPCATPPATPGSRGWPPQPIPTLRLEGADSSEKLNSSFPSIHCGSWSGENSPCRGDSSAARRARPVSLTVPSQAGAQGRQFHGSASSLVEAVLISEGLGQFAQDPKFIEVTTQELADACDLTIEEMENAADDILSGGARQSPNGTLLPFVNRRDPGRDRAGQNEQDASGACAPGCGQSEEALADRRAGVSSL

## COC(=O)C1C(C)=NC(C)=C(C(=O)OCc2ccccc2)C1c1cccc([N+](=O)[O-])c1 (stereo not drawn) [3-benzyl 5-methyl 2,6-dimethyl-4-(3-nitrophenyl)-1,4-dihydropyridine-3,5-dicarboxylate]
[1]
  IC50: 25 nM
[2]
  IC50: 15 nM

## COC(=O)C1C(C)=NC(C)=C(C(=O)OC2C=CCCC2)C1c1cccc([N+](=O)[O-])c1 (stereo not drawn) [3-cyclohex-2-enyl 5-methyl 2,6-dimethyl-4-(3-nitrophenyl)-1,4-dihydropyridine-3,5-dicarboxylate]
[1]
  IC50: 10 nM
[2]
  IC50: 10 nM

## C=CCOC(=O)C1=C(C)N=C(C)C(C(=O)OCC)C1c1cccc([N+](=O)[O-])c1 (stereo not drawn) [3-allyl 5-ethyl 2,6-dimethyl-4-(3-nitrophenyl)-1,4-dihydropyridine-3,5-dicarboxylate]
[1]
  IC50: 25 nM
[2]
  IC50: 15 nM

## C=C(C)C(=O)OCCOC(=O)C1=C(C)N=C(C)C(C(=O)OCC)C1c1cccc([N+](=O)[O-])c1 (stereo not drawn) [3-ethyl 5-(2-(methacryloyloxy)ethyl)2,6-dimethyl-4-(3-nitrophenyl)-1,4-dihydropyridine-3,5-dicarboxylate]
[1]
  IC50: 10 nM
[2]
  IC50: 10 nM
